Only some compounds are listed: those with a hit (about 1.7% of all), similar ones and a draw of the others.
EBV gp42 inh – Epstein-Barr virus gp42 inhibitors, primary screen, biochemical, uHTS, fluorescence polarization; Glycoprotein 42 (Epstein-Barr virus (strain AG876)), Q1HVG2; Fluorescence polarization binding assay, mP read-out; inhibition, % (tested at 21.74 µM); 220,000 tested, 0.42% active; in the data active means inhibition above about 50%
Target sequence (Q1HVG2 whole entry, looked up): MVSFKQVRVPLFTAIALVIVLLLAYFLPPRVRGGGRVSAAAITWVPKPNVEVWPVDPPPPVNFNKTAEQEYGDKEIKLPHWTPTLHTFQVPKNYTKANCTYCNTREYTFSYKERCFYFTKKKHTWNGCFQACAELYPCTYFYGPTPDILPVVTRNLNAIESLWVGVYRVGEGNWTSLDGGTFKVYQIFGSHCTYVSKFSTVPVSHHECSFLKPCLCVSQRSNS
NS3 helicase inh – inhibitors of HCV NS3 helicase, primary screen, biochemical, Cy5 molecular beacon fluorescence; NS3 helicase DNA unwinding; 290,000 tested, 0.56% active; inhibition, % at 10.9 µM; Hepatitis C virus NS3 helicase;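 active means inhibition above the mean of all tested compounds plus 3 SD, set per campaign, cut at about 35% in these data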;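 further: 0% = DMSO wells and 100% = thioflavine S control wells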
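Test system: hepatitis C virus NS3 helicase domain fragment enzyme. Also added: annealed dual-labelled DNA beacon duplex, ATP-started. Timing: 60 min unwinding reaction at 25 °C after ATP addition. Technique: Cy5 fluorescence. Measure: % inhibition of unwinding.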
EBNA-1 inh – EBNA-1 DNA-binding inhibitors, primary screen, biochemical, fluorescence polarization | AID 1950, 2009 | inhibition, % at 14.8 µM | 300,000 tested, 0.34% active; in the data active means inhibition above about 28%
MEX-5 binding – MEX-5 zinc finger RNA-binding disruptors – biochemical, C. elegans, fluorescence polarization, MLPCN library, primary screen; Zinc finger protein mex-5 (Caenorhabditis elegans), Q9XUB2; MEX-5/FITC-TCR2 RNA binding; active compounds read low; activity score (negative = inhibition of binding), % at 10 µM; 300,000 tested, 0.38% active; AID 1832, 2009;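 active means inhibition past about -25% in most replicates, and total fluorescence under double the plate's negative control median, limit read from the data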;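 further: 0% = DMSO and -100% = 5 µM competing unlabeled TCR2 RNA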
Target sequence (Q9XUB2 whole entry, looked up): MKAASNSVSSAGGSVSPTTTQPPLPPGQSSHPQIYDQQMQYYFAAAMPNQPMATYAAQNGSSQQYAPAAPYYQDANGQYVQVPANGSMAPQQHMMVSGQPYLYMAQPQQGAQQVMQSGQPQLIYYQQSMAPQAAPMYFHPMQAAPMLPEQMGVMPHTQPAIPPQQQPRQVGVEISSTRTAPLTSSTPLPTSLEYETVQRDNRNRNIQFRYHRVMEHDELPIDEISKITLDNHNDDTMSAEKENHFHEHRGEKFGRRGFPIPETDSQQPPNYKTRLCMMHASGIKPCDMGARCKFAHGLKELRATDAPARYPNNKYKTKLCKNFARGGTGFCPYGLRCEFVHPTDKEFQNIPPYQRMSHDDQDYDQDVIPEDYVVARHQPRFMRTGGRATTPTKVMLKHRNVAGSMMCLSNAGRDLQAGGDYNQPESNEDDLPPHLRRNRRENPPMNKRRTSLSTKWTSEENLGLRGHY
ZTA counter – ZTA (EBV) inhibition in EBNA-1 counter-screen. P03206. ZTA-DNA binding, fluorescence polarization. inhibition, % at 11 µM. 320,000 tested, 0.15% active; in the data active means inhibition above about 33%
HCV core dimer – inhibitors of HCV core protein dimerization, primary screen, biochemical, TR-FRET, high-throughput; TR-FRET GST/Flag-core106 dimerization, 1536-well; inhibition, % at 5 µM; 300,000 tested, 0.33% active;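 active means inhibition above the mean of all tested compounds plus 3 SD, set per screening campaign, cut at about 45% in these data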
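Assay system: tagged HCV core106 pair (GST and Flag); medium: KF-containing HEPES buffer, pH 7.45, DTT, CHAPS, BSA; also added: Eu donor and XL665 acceptor anti-tag antibodies; dosing: 5 µM single dose; timing: compound-protein-antibody incubation 4 h at 22.5 °C; signal: TR-FRET 671 and 617 nm emission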
EBNA-1 confirm – EBNA-1 DNA-binding inhibitors, retest, confirmation, biochemical, fluorescence polarization, triplicate | shares compounds with EBNA-1 inh | Recombinant EBNA-1 DBD, Cy5-DNA fluorescence polarization | inhibition, % at 14.8 µM | 830 tested, 35% active;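 active means mean inhibition across replicates above a set limit taken from the earlier primary screen, cut at about 28% in these data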;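 further: plate controls were EBNA-1 protein with DMSO for no effect and wells lacking EBNA-1 for full effect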
ZTA DNA inh trip – EBV Zta DNA binding inhibitors, counter-screen for EBNA-1 inhibitor project, biochemical, fluorescence polarization, triplicate. shares compounds with EBNA-1 inh. AID 2328, 2010. Zta-ZRE DNA binding, Cy5 fluorescence polarization. inhibition, % at 11.1 µM. 830 tested, under 10 active;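 active means mean inhibition over triplicates above a set limit taken from the primary EBNA-1 screen, cut at about 37% in these data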;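 further: purified full length Zta protein with Cy5 labeled ZRE DNA probe; 0% = Zta with DMSO and 100% = wells lacking Zta protein; inhibitors lower polarization by freeing the labeled DNA probe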
The depositor's hits bear a star; · = no result given.

SMILES | EBV gp42 inh | NS3 helicase inh | EBNA-1 inh | MEX-5 binding | ZTA counter | HCV core dimer | EBNA-1 confirm | ZTA DNA inh trip
COc1ccccc1NC(=S)N(Cc1ccco1)Cc1cc2cc(C)ccc2[nH]c1=O | 3.1 | 14.2 | 41.8* | -1.2 | -21.9 | 3.6 | -1.7 | -13.4
O=C(N/N=C/c1cccc([N+](=O)[O-])c1)c1cc(-c2ccc3c(c2)OCO3)n[nH]1 | -15.7 | 28.4 | 62.0* | 0.0 | -1.8 | -0.6 | 23.5 | 12.0
C=CCn1c(-c2ccccc2)nc(=S)c2c1CCCC2 | -7.4 | -3.0 | 12.0 | -3.9 | -5.7 | 18.6 | · | ·
CCOc1ccc(S(=O)(=O)Nc2ccc(C(=O)NCC(c3ccco3)N3CCCCC3)cc2)cc1 (stereo unspecified) | · | · | -5.4 | -1.0 | -6.9 | 3.6 | · | ·
O=C(Nc1nc2ccccc2n1Cc1ccc(Cl)cc1)c1ccco1 | -12.8 | 4.6 | 19.7 | -1.7 | 6.2 | 12.9 | · | ·
CC(C)(C)NC(=O)CSc1nnc(NC(=O)c2ccccc2Cl)s1 | -18.5 | 8.4 | -1.2 | -2.0 | -0.5 | 0.0 | · | ·
Cc1cc(C)n(-c2ccc(Cl)c(C(=O)OCC(N)=O)n2)n1 | -22.3 | -2.7 | 36.5* | -1.2 | 9.8 | -1.1 | 12.3 | 7.3
CC(C)(C)c1nc(SCC(=O)Nc2ccc3c(c2)OCCO3)c2ccccc2n1 | -13.8 | 16.3 | 45.8* | -4.0 | -2.8 | 8.7 | 15.6 | 2.7
NC(=O)c1ccc(NC(=O)COC(=O)c2c3c(nc4ccccc24)/C(=C\c2cccs2)CCC3)cc1 | -32.3 | -7.4 | 11.2 | -6.3 | 14.6 | 18.7 | · | ·
C=CCn1c(=NC(=O)C2COc3ccccc3O2)sc2cc(S(N)(=O)=O)ccc21 (stereo unspecified) | -8.1 | 6.0 | 31.5* | -2.0 | 7.8 | 7.0 | 10.8 | -9.6
COc1ccc(NCc2nnc(-c3ccccc3)o2)cc1 | · | 2.3 | 3.5 | -0.4 | -12.1 | -5.7 | · | ·
O=C(CSc1nnc(-c2ccc(O)cc2)o1)Nc1ccc2c(c1)OCCO2 | -9.2 | 2.9 | 33.6* | -0.4 | -7.3 | 1.7 | 11.7 | 9.4
COC(=O)COc1ccc(C2Nc3c(Cl)ccc(C(=O)O)c3C3C=CCC32)cc1 (stereo unspecified) | -8.9 | 23.0 | 4.4 | -23.6 | 10.1 | 14.2 | · | ·
O=C(Nc1ccccc1NC(=O)c1ccccc1F)c1ccccc1F | · | -6.7 | · | 3.6 | · | · | · | ·
O=C(Nc1nc2cc3c(cc2s1)OCCO3)c1ccc(N2C(=O)CCC2=O)cc1 | -16.0 | -2.7 | 62.1* | 0.5 | -1.6 | 1.3 | 57.4* | 22.9
NC(=O)c1sc2nc3c(c(-c4ccco4)c2c1N)CCCC3 | 2.7 | 10.3 | 1.6 | -1.9 | -5.2 | -3.0 | · | ·
CCOc1ccc(NC(=O)CSc2nnnn2-c2ccc(C(N)=O)cc2)cc1 | · | -3.3 | 11.6 | -0.2 | 12.2 | -2.4 | · | ·
Cc1onc(-c2ccccc2Cl)c1C(=O)OCC(=O)N1CCN(c2ccccc2)CC1 | · | · | -3.6 | 2.8 | -8.4 | 6.6 | · | ·
COc1n[nH]c(C(=O)Nc2nc3ccccc3s2)c1[N+](=O)[O-] | 4.0 | 6.2 | 33.6* | -5.5 | 0.0 | 0.6 | -0.4 | -2.8
CC(=O)Nc1ccc(NC(=O)Cc2sc(-c3cccnc3)nc2-c2ccc(C)cc2)cc1 | 0.6 | 0.8 | 54.2* | 1.4 | 4.2 | 8.2 | 52.0* | 7.3
CCc1ccc(-c2cc3c(=O)n(CC(=O)NCCCN4CCN(C)CC4)ncn3n2)cc1 | · | -30.1 | -2.2 | 0.8 | 4.0 | -5.6 | · | ·
COc1ccc(N2CC(O)=C(c3nc4ccccc4s3)C2=N)cc1 | -17.4 | 0.2 | 52.8* | 2.1 | -9.1 | 3.3 | 76.6* | 6.7
CCNC(=S)N1CCN(Cc2ccc3c(c2)OCO3)CC1 | -25.4 | -13.9 | -10.1 | -1.1 | -2.7 | -5.7 | · | ·
Cc1cc(C)c2c(-n3cccc3)c(C(=O)NNS(=O)(=O)c3ccc(Cl)cc3)sc2n1 | -15.2 | 14.1 | 29.5* | -1.1 | 2.6 | 26.2 | 1.7 | 0.7
COc1ccccc1C(=O)Nc1nc2ccccc2s1 | · | 0.0 | 31.4* | 2.9 | -11.7 | 2.2 | -4.7 | -2.4
SMILES | EBV gp42 inh | NS3 helicase inh | EBNA-1 inh | MEX-5 binding | ZTA counter | HCV core dimer | EBNA-1 confirm | ZTA DNA inh trip
CCOc1ccc2nc(SC3CC(=O)N(c4ccccc4)C3=O)sc2c1 (stereo unspecified) | 7.1 | 1.5 | 32.8* | -1.1 | 1.6 | 10.3 | 1.1 | -1.5
Cc1nc2ccc(NC(=O)c3cc(Cl)ccn3)cc2s1 | · | -2.3 | -9.2 | 0.4 | -18.1 | -7.9 | · | ·
COc1ccccc1N(C)S(=O)(=O)c1ccc(C)c(C(=O)NCc2ccccn2)c1 | · | · | · | · | 0.7 | · | · | ·
COc1ccc(C(=O)NCC(C)(C)N2CCOCC2)cc1S(=O)(=O)N1CCCC1 | · | · | · | · | 5.6 | · | · | ·
COc1ccc(OCc2cc(C(=O)NC(C)c3csc(C)n3)no2)c(Cl)c1 (stereo unspecified) | · | -6.0 | 3.2 | -1.3 | 16.4 | 12.0 | · | ·
Cc1ccc(NC(=O)CSc2nnc(-c3ccc(S(=O)(=O)N4CCCC4)cc3)o2)cc1C | -14.0 | -4.1 | 108.2* | · | -11.2 | -2.1 | 56.1* | 194.1*
COc1ccc(/C=C/C(=O)Oc2ccc(/C=N/NC(=O)COc3c(C)cccc3C)cc2)cc1 | -21.6 | -5.5 | 14.3 | 0.2 | -3.7 | 4.7 | · | ·
COC(=O)c1ccc(Cn2cnc3c(cnn3-c3ccc(Cl)cc3)c2=O)o1 | 1.4 | -5.2 | 45.7* | 0.7 | -7.1 | -11.4 | 7.1 | -8.4
Cc1ccc(C(=O)COc2ccc3c(C)cc(=O)oc3c2)cc1 | · | -8.6 | 6.0 | -1.7 | 1.5 | 8.2 | · | ·
O=C(Cc1cccc2ccccc12)Nc1ccc(-c2cc3ccccc3oc2=O)cc1 | -46.0 | 14.5 | 29.1* | 1.4 | 4.7 | 7.0 | 22.3 | 6.7
CC1CC(C)CN(C(=O)c2cccc(S(=O)(=O)Nc3cc(C(F)(F)F)ccc3Cl)c2)C1 (stereo unspecified) | -1.3 | 24.3 | 29.6* | -0.6 | 9.8 | 20.5 | 2.3 | -6.1
COC(=O)/C=c1/s/c(=C(\C#N)C(=O)NCc2ccco2)n(-c2ccccc2)c1=O | -26.3 | 29.9 | -0.6 | 2.2 | 4.0 | 28.6 | · | ·
COc1ccc(-c2nc(SC(CC(=O)NCCO)c3cccs3)n[nH]2)cc1 (stereo unspecified) | 2.8 | 9.1 | -3.9 | -2.0 | 6.6 | 0.1 | · | ·
CC1=CC2=NC(=O)/C(=C\c3ccc(-c4cccc(Cl)c4)o3)C(=N)N2O1 | -24.7 | 5.1 | 29.4* | -18.6 | 10.5 | 10.8 | 2.0 | 6.8

Screening results from PubChem BioAssay.
